Data published in ChEMBL document CHEMBL1127060 (1993).
Values joined by “and” are separate entries in the source; they are usually repeats but may differ in a detail not shown here. Identical values can stand only once. Active and inactive are the calls of the source. No cut-off for these calls is given here.

Key:
Cavia porcellus [1] = organism: Cavia porcellus; test: Tested for contraction of guinea pig vas deferens at 37 degree C; More potent than or equal to ATP; assay type: functional
Cavia porcellus [2] = organism: Cavia porcellus; test: Tested for contraction of guinea pig isolated urinary bladder detrusor muscle at 37 degree C; Potency equal to ATP; assay type: functional; details: Muscle tissue
Oryctolagus cuniculus [3] = organism: Oryctolagus cuniculus; test: Tested for relaxation of carbachol-contracted rabbit aorta at 37 degree C; More potent than or equal to 2MeSATP; assay type: functional
Cavia porcellus [4] = organism: Cavia porcellus; test: Tested for relaxation of carbachol-contracted guinea pig taenia coli at 37 degree C; Significantly more potent than ATP; assay type: functional
[5] = Agonism at turkey erythrocyte P2Y receptor.; assay type: functional, Meleagris gallopavo
Procedure, shortened: (§1)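 Turkey erythrocytes labeled 18–24 h at 37 °C with 2-[3H]myo-inositol in inositol-free DMEM; ghosts made by hypotonic lysis (5 mM Na phosphate pH 7.4, 5 mM MgCl2, 1 mM EGTA). PLC assay: ~175 μg protein ghosts, 1 μM GTPγS, Hepes pH 7.0 medium with 424 μM CaCl2, 2 mM EGTA; 5 min, 30 °C; total [3H]inositol phosphates by anion exchange; K0.5 averaged from 3–8 curves.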

Oryctolagus cuniculus [6] = organism: Oryctolagus cuniculus; test: Tested for relaxation of carbachol-contracted rabbit mesenteric artery at 37 degree C; More potent than or equal to 2MeSATP; assay type: functional
Oryctolagus cuniculus [7] = organism: Oryctolagus cuniculus; test: Tested for contraction of rabbit saphenous artery produced by 1 uM alpha,beta-MeATP at 37 degree C; Not active; assay type: functional
Cavia porcellus [8] = organism: Cavia porcellus; test: Tested for contraction of guinea pig isolated urinary bladder detrusor muscle at 37 degree C; Less potent than or equal to ATP; assay type: functional; details: Muscle tissue
Cavia porcellus [9] = organism: Cavia porcellus; test: Tested for contraction of guinea pig vas deferens at 37 degree C; Not active; assay type: functional
Cavia porcellus [10] = organism: Cavia porcellus; test: Tested for relaxation of carbachol-contracted guinea pig taenia coli at 37 degree C; More potent than or equal to ATP; assay type: functional
Oryctolagus cuniculus [11] = organism: Oryctolagus cuniculus; test: Tested for contraction of rabbit saphenous artery produced by 1 uM alpha,beta-MeATP at 37 degree C; assay type: functional
Oryctolagus cuniculus [12] = organism: Oryctolagus cuniculus; test: Tested for relaxation of carbachol-contracted rabbit aorta at 37 degree C; Significantly more potent than 2MeSATP; assay type: functional
Cavia porcellus [13] = organism: Cavia porcellus; test: Tested for contraction of guinea pig vas deferens at 37 degree C; Potency equal to ATP; assay type: functional
Oryctolagus cuniculus [14] = organism: Oryctolagus cuniculus; test: Tested for relaxation of carbachol-contracted rabbit mesenteric artery at 37 degree C; Significantly more potent than 2MeSATP; assay type: functional
Cavia porcellus [15] = organism: Cavia porcellus; test: Tested for contraction of guinea pig isolated urinary bladder detrusor muscle at 37 degree C; 100 times more potent than ATP; assay type: functional; details: Muscle tissue
Cavia porcellus [16] = organism: Cavia porcellus; test: Tested for contraction of guinea pig vas deferens at 37 degree C; Significantly more potent than ATP; assay type: functional
Cavia porcellus [17] = organism: Cavia porcellus; test: Tested for contraction of guinea pig isolated urinary bladder detrusor muscle at 37 degree C; Significantly more potent than ATP; assay type: functional; details: Muscle tissue
Cavia porcellus [18] = organism: Cavia porcellus; test: Tested for contraction of guinea pig isolated urinary bladder detrusor muscle at 37 degree C; More potent than or equal to ATP; assay type: functional; details: Muscle tissue
Cavia porcellus [19] = organism: Cavia porcellus; test: Tested for contraction of guinea pig isolated urinary bladder detrusor muscle at 37 degree C; Not active; assay type: functional; details: Muscle tissue
Cavia porcellus [20] = organism: Cavia porcellus; test: Tested for relaxation of carbachol-contracted guinea pig taenia coli at 37 degree C; Potency equal to ATP; assay type: functional
Oryctolagus cuniculus [21] = organism: Oryctolagus cuniculus; test: Tested for relaxation of carbachol-contracted rabbit aorta at 37 degree C; More potent or equal to 2MeSATP; assay type: functional
Oryctolagus cuniculus [22] = organism: Oryctolagus cuniculus; test: Tested for relaxation of carbachol-contracted rabbit mesenteric artery at 37 degree C; Potency equal to 2MeSATP; assay type: functional
Oryctolagus cuniculus [23] = organism: Oryctolagus cuniculus; test: Tested for relaxation of carbachol-contracted rabbit mesenteric artery at 37 degree C; Less potent or equal to 2MeSATP; assay type: functional
Cavia porcellus [24] = organism: Cavia porcellus; test: Tested for contraction of guinea pig vas deferens at 37 degree C; Less potent than or equal to ATP; assay type: functional
Cavia porcellus [25] = organism: Cavia porcellus; test: Tested for relaxation of carbachol-contracted guinea pig taenia coli at 37 degree C; Significantly less potent than ATP; assay type: functional
Meleagris gallopavo = test: Tested for stimulation of production of inositol phosphate in turkey erythrocyte membrane; Not active; assay type: functional; procedure, shortened: as §1

Structure (SMILES) | Relative activity (Cavia porcellus [2]) | Relative activity (Cavia porcellus [4]) | K 0.5 [5] | Relative activity (Oryctolagus cuniculus [6]) | Relative activity (Oryctolagus cuniculus [7]) | Relative activity (Oryctolagus cuniculus [12]) | Relative activity (Oryctolagus cuniculus [14]) | also measured
Nc1nc(SC2CCCCC2)nc2c1ncn2C1O[C@H](COP(=O)(O)OP(=O)(O)OP(=O)(O)O)[C@@H](O)[C@H]1O (some centres not stated) | Active | 8 | 24 nM | 5.9 | inactive |  |  | Relative activity (Cavia porcellus [1]): Active; Relative activity (Oryctolagus cuniculus [3]): 6.3
C=CCCCCSc1nc(NC)c2ncn(C3O[C@H](COP(=O)(O)OP(=O)(O)OP(=O)(O)O)[C@@H](O)[C@H]3O)c2n1 (some centres not stated) |  |  | 26 nM | 5.6 and 6 |  |  |  | Relative activity (Cavia porcellus [8]): Partially active; Relative activity (Cavia porcellus [9]): inactive; Relative activity (Cavia porcellus [10]): 7.2; Relative activity (Oryctolagus cuniculus [11]): 1.5%
CSc1nc(N)c2ncn([C@@H]3O[C@H](COP(=O)(O)OP(=O)(O)OP(=O)(O)O)[C@@H](O)[C@H]3O)c2n1 | Active | 8 | 8 nM |  | inactive | 6.8 | 6.5 | Relative activity (Cavia porcellus [13]): Active
N#CCCCCCCSc1nc(N)c2ncn(C3O[C@H](COP(=O)(O)OP(=O)(O)OP(=O)(O)O)[C@@H](O)[C@H]3O)c2n1 (some centres not stated) |  | 8.6 | 10 nM |  |  | 7 | 6.9 | Relative activity (Cavia porcellus [15]): Active; Relative activity (Cavia porcellus [16]): Active; Relative activity (Oryctolagus cuniculus [11]): 9.2%
Nc1nc(SCCCCCCCS)nc2c1ncn2C1O[C@H](COP(=O)(O)OP(=O)(O)OP(=O)(O)O)[C@@H](O)[C@H]1O (some centres not stated) |  |  | 773 nM |  |  |  |  | 
CCCCCCSc1nc(N)c2ncn(C3O[C@H](COP(=O)(O)OP(=O)(O)OP(=O)(O)O)[C@@H](O)[C@H]3O)c2n1 (some centres not stated) | Active | 7.5 | 5 nM |  | inactive | 6.7 | 6.7 | Relative activity (Cavia porcellus [1]): Active
Nc1nc(SCCc2ccccc2)nc2c1ncn2C1O[C@H](COP(=O)(O)OP(=O)(O)OP(=O)(O)O)[C@@H](O)[C@H]1O (some centres not stated) |  | 7.1 | 30 nM |  | inactive | 6.5 | 6.2 | Relative activity (Cavia porcellus [16]): Active; Relative activity (Cavia porcellus [17]): Active
C=CCCCCSc1nc(N)c2ncn(C3O[C@H](COP(=O)(O)OP(=O)(O)OP(=O)(O)O)[C@@H](O)[C@H]3O)c2n1 (some centres not stated) |  | 7.9 | 10 nM |  | inactive |  | 7 | Relative activity (Cavia porcellus [18]): Active; Relative activity (Cavia porcellus [13]): Active
NCCCCCCCSc1nc(N)c2ncn(C3O[C@H](COP(=O)(O)OP(=O)(O)OP(=O)(O)O)[C@@H](O)[C@H]3O)c2n1 (some centres not stated) |  |  | 72.8 nM |  |  |  |  | 
C=CCCCCSc1nc(N)c2ncn(C3O[C@H](COP(=O)(O)O)[C@@H](O)[C@H]3O)c2n1 (some centres not stated) |  |  | 328 nM | 6.3 | inactive | 7 |  | Relative activity (Cavia porcellus [19]): inactive; Relative activity (Cavia porcellus [9]): inactive; Relative activity (Cavia porcellus [20]): 5
Nc1nc(Cl)nc2c1ncn2[C@@H]1O[C@H](COP(=O)(O)OP(=O)(O)OP(=O)(O)O)[C@@H](O)[C@H]1O | Active | 7.2 | 72 nM |  | inactive |  |  | Relative activity (Oryctolagus cuniculus [21]): 5.8; Relative activity (Oryctolagus cuniculus [22]): 6.2; Relative activity (Cavia porcellus [13]): Active
Nc1ncnc2c1ncn2[C@@H]1O[C@H](COP(=O)(O)OP(=O)(O)O)[C@@H](O)[C@H]1O [ADENOSINE DIPHOSPHATE] | Active |  | 8000 nM |  | inactive |  |  | Relative activity (Oryctolagus cuniculus [21]): 5.2; Relative activity (Oryctolagus cuniculus [23]): 5.2; Relative activity (Cavia porcellus [20]): Active; Relative activity (Cavia porcellus [24]): Partially active
Nc1ncnc2c1ncn2[C@@H]1O[C@H](CO)[C@@H](O)[C@H]1O [ADENOSINE] |  |  |  | 5.7 | inactive |  |  | Relative activity (Cavia porcellus [25]): 3.9; K 0.5 (Meleagris gallopavo): inactive; Relative activity (Oryctolagus cuniculus [22]): 6; Relative activity (Cavia porcellus [19]): inactive; Relative activity (Cavia porcellus [9]): inactive
